Assay results as given in ChEMBL document CHEMBL3271988, “Nitrogen analogues of 1,4-benzoquinones. Activities against the ascitic sarcoma 180 of mice” (J Med Chem, 1978).
Active and inactive are the calls of the source. The calls are words filed in the database; no cut-off is given here.

Key:
Sarcoma-180 [1] = assay: Antitumor activity against mouse Sarcoma 180 cells allografted in Swiss mouse assessed as survival time at 15 mg/kg, ip three doses were given at 24 hrs interval starting 24 hrs after allograft injection relative to control; format: functional; settings: route intraperitoneal
Summary of the method: (§1)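 Swiss mice inoculated ip with 10^6 ascitic sarcoma 180 cells. Compound given ip daily ×3 at 24-h intervals, starting 24 h after inoculation. Controls received isotonic saline on the same schedule; 6 mice per group. Mice alive at 60 days counted as 60 days in mean survival (±SD).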

Sarcoma-180 [2] = assay: Antitumor activity against mouse Sarcoma 180 cells allografted in Swiss mouse at 15 mg/kg, ip three doses were given at 24 hrs interval starting 24 hrs after allograft injection relative to control; format: functional; settings: route intraperitoneal
Summary of the method: (§2)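 Swiss mice received 10^6 ascitic sarcoma 180 cells ip, then three ip doses 24 h apart starting at 24 h. Controls got isotonic salt solution on the same schedule. T/C% is mean survival time of treated over controls (6 mice per group).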

[3] = Acute toxicity in single ip dosed Swiss mouse assessed as death up to 5 days; format: organism-based; settings: in vivo
Summary of the method: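 Male Swiss mice given one ip dose. LD50 taken as the single dose killing 50% of animals within 5 days.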

Sarcoma-180 [4] = assay: Antitumor activity against mouse Sarcoma 180 cells allografted in Swiss mouse assessed as survival at 15 mg/kg, ip three doses were given at 24 hrs interval starting 24 hrs after allograft injection measured after 5 days; format: functional, organism-based; parameters: dose 15 mg/kg
Summary of the method: (§3)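 Swiss mice were injected ip with 10^6 ascitic sarcoma 180 cells. Three daily ip doses followed, the first 24 h after cell injection. The read-out was the number of mice surviving at 5 days, out of 6 treated.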

Sarcoma-180 [5] = assay: Antitumor activity against mouse Sarcoma 180 cells allografted in Swiss mouse assessed as weight gain at 15 mg/kg, ip three doses were given at 24 hrs interval starting 24 hrs after allograft injection measured after 3 days relative to control; format: functional; settings: route intraperitoneal
Summary of the method: (§4)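 Ascitic sarcoma 180 model in Swiss mice: 10^6 cells ip, then three ip doses at 24-h intervals beginning 24 h later. Mice were weighed 1 day after cell injection and again 3 days later (24 h after the third dose). Percent weight gain of treated mice was compared with saline-treated controls on the same schedule.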

Sarcoma-180 [6] = assay: Antitumor activity against mouse Sarcoma 180 cells allografted in Swiss mouse assessed as cure at 15 mg/kg, ip three doses were given at 24 hrs interval starting 24 hrs after allograft injection measured after 60 days; format: functional, organism-based; parameters: dose 15 mg/kg
Summary of the method: (§5)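 Swiss mice given 10^6 ascitic sarcoma 180 cells ip. Starting 24 h later, three ip doses were given 24 h apart. Controls got isotonic salt solution on the same schedule. A cure was a mouse alive with no evidence of cancer cells 60 days after cell injection, reported per 6 mice.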

[7] = Redox potential of the compound in alcohol-water solution; settings: buffer
Sarcoma-180 [8] = assay: Antitumor activity against mouse Sarcoma 180 cells allografted in Swiss mouse assessed as survival time at 150 mg/kg, ip three doses were given at 24 hrs interval starting 24 hrs after allograft injection relative to control; format: functional; settings: route intraperitoneal; summary of the method: as §1
Sarcoma-180 [9] = assay: Antitumor activity against mouse Sarcoma 180 cells allografted in Swiss mouse at 150 mg/kg, ip three doses were given at 24 hrs interval starting 24 hrs after allograft injection relative to control; format: functional; settings: route intraperitoneal; summary of the method: as §2
Sarcoma-180 [10] = assay: Antitumor activity against mouse Sarcoma 180 cells allografted in Swiss mouse assessed as survival at 150 mg/kg, ip three doses were given at 24 hrs interval starting 24 hrs after allograft injection measured after 5 days; format: functional, organism-based; parameters: dose 150 mg/kg; summary of the method: as §3
Sarcoma-180 [11] = assay: Antitumor activity against mouse Sarcoma 180 cells allografted in Swiss mouse assessed as weight gain at 150 mg/kg, ip three doses were given at 24 hrs interval starting 24 hrs after allograft injection measured after 3 days relative to control; format: functional; settings: route intraperitoneal; summary of the method: as §4
Sarcoma-180 [12] = assay: Antitumor activity against mouse Sarcoma 180 cells allografted in Swiss mouse assessed as cure at 150 mg/kg, ip three doses were given at 24 hrs interval starting 24 hrs after allograft injection measured after 60 days; format: functional, organism-based; parameters: dose 150 mg/kg; summary of the method: as §5
Sarcoma-180 [13] = assay: Antitumor activity against mouse Sarcoma 180 cells allografted in Swiss mouse assessed as survival time at 70 mg/kg, ip three doses were given at 24 hrs interval starting 24 hrs after allograft injection relative to control; format: functional; settings: route intraperitoneal; summary of the method: as §1
Sarcoma-180 [14] = assay: Antitumor activity against mouse Sarcoma 180 cells allografted in Swiss mouse at 70 mg/kg, ip three doses were given at 24 hrs interval starting 24 hrs after allograft injection relative to control; format: functional; settings: route intraperitoneal
Summary of the method: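 Swiss mice given 10^6 ascitic sarcoma 180 cells ip; three ip doses at 24-h intervals starting 24 h later; controls received isotonic salt solution on the same schedule. […] Cures = alive without cancer cells at 60 days.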

[15] = Half life of the compound in water at pH 7 at 25 degC by spectrophotometry; format: physicochemical
Summary of the method: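 Compound dissolved in absolute ethanol, then diluted into 0.01 M Tris buffer brought to pH 7 with HCl, 25 °C. Absorbance at λmax followed over hours or days; log absorbance vs time fitted by least squares, rate constant and half-time taken from the slope.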

Sarcoma-180 [16] = assay: Antitumor activity against mouse Sarcoma 180 cells allografted in Swiss mouse assessed as survival at 70 mg/kg, ip three doses were given at 24 hrs interval starting 24 hrs after allograft injection measured after 5 days; format: functional, organism-based; parameters: dose 70 mg/kg; summary of the method: as §3
Sarcoma-180 [17] = assay: Antitumor activity against mouse Sarcoma 180 cells allografted in Swiss mouse assessed as weight gain at 70 mg/kg, ip three doses were given at 24 hrs interval starting 24 hrs after allograft injection measured after 3 days relative to control; format: functional; settings: route intraperitoneal; summary of the method: as §4
Sarcoma-180 [18] = assay: Antitumor activity against mouse Sarcoma 180 cells allografted in Swiss mouse assessed as cure at 70 mg/kg, ip three doses were given at 24 hrs interval starting 24 hrs after allograft injection measured after 60 days; format: functional, organism-based; parameters: dose 70 mg/kg; summary of the method: as §5
Sarcoma-180 [19] = assay: Antitumor activity against mouse Sarcoma 180 cells allografted in Swiss mouse at 30 mg/kg, ip three doses were given at 24 hrs interval starting 24 hrs after allograft injection relative to control; format: functional; settings: route intraperitoneal; summary of the method: as §2
Sarcoma-180 [20] = assay: Antitumor activity against mouse Sarcoma 180 cells allografted in Swiss mouse assessed as weight gain at 30 mg/kg, ip three doses were given at 24 hrs interval starting 24 hrs after allograft injection measured after 3 days relative to control; format: functional; settings: route intraperitoneal; summary of the method: as §4
Sarcoma-180 [21] = assay: Antitumor activity against mouse Sarcoma 180 cells allografted in Swiss mouse assessed as survival at 30 mg/kg, ip three doses were given at 24 hrs interval starting 24 hrs after allograft injection measured after 5 days; format: functional, organism-based; parameters: dose 30 mg/kg; summary of the method: as §3
Sarcoma-180 [22] = assay: Antitumor activity against mouse Sarcoma 180 cells allografted in Swiss mouse assessed as cure at 30 mg/kg, ip three doses were given at 24 hrs interval starting 24 hrs after allograft injection measured after 60 days; format: functional, organism-based; parameters: dose 30 mg/kg; summary of the method: as §5
Sarcoma-180 [23] = assay: Antitumor activity against mouse Sarcoma 180 cells allografted in Swiss mouse assessed as survival time at 30 mg/kg, ip three doses were given at 24 hrs interval starting 24 hrs after allograft injection relative to control; format: functional; settings: route intraperitoneal; summary of the method: as §1
Sarcoma-180 [24] = assay: Antitumor activity against mouse Sarcoma 180 cells allografted in Swiss mouse assessed as survival time at 10 mg/kg, ip three doses were given at 24 hrs interval starting 24 hrs after allograft injection relative to control; format: functional; settings: route intraperitoneal; summary of the method: as §1
Sarcoma-180 [25] = assay: Antitumor activity against mouse Sarcoma 180 cells allografted in Swiss mouse at 10 mg/kg, ip three doses were given at 24 hrs interval starting 24 hrs after allograft injection relative to control; format: functional; settings: route intraperitoneal; summary of the method: as §2
Sarcoma-180 [26] = assay: Antitumor activity against mouse Sarcoma 180 cells allografted in Swiss mouse assessed as weight gain at 10 mg/kg, ip three doses were given at 24 hrs interval starting 24 hrs after allograft injection measured after 3 days relative to control; format: functional; settings: route intraperitoneal; summary of the method: as §4
Sarcoma-180 [27] = assay: Antitumor activity against mouse Sarcoma 180 cells allografted in Swiss mouse assessed as survival at 10 mg/kg, ip three doses were given at 24 hrs interval starting 24 hrs after allograft injection measured after 5 days; format: functional, organism-based; parameters: dose 10 mg/kg; summary of the method: as §3
Sarcoma-180 [28] = assay: Antitumor activity against mouse Sarcoma 180 cells allografted in Swiss mouse assessed as cure at 10 mg/kg, ip three doses were given at 24 hrs interval starting 24 hrs after allograft injection measured after 60 days; format: functional, organism-based; parameters: dose 10 mg/kg; summary of the method: as §5

## O=C1C=CC(=NBr)C=C1
Sarcoma-180 [1]
  Survival: 15.5 days
Sarcoma-180 [2]
  T/C: 145%
[3]
  LD50 at 120 h: 40 mg/kg
Sarcoma-180 [4]
  Activity: Active
Sarcoma-180 [5]
  Activity: -3.8%
Sarcoma-180 [6]
  Activity: inactive
[7]
  Redox potential: 0.518 V

## O=C1C=CC(=NO)C=C1
Sarcoma-180 [8]
  Survival: 17.8 days
Sarcoma-180 [9]
  T/C: 135%
[3]
  LD50 at 120 h: 260 mg/kg
Sarcoma-180 [10]
  Activity: Active
Sarcoma-180 [11]
  Activity: -5.2%
Sarcoma-180 [12]
  Activity: inactive
[7]
  Redox potential: 0.544 V

## O=C1C=CC(=Nc2ccc([O-])cc2)C=C1.[Na+]
Sarcoma-180 [1]
  Survival: 32.8 days
Sarcoma-180 [2]
  T/C: 214%
[3]
  LD50 at 120 h: 50 mg/kg
Sarcoma-180 [4]
  Activity: Active
Sarcoma-180 [5]
  Activity: -2.2%

## O=C1C=C/C(=N/O)C=C1Cl
Sarcoma-180 [13]
  Survival: 12.2 days
Sarcoma-180 [14]
  T/C: 130%
[15]
  half-life: 13.1 days
[3]
  LD50 at 120 h: 240 mg/kg
Sarcoma-180 [16]
  Activity: Active
Sarcoma-180 [17]
  Activity: 13.4%
Sarcoma-180 [18]
  Activity: inactive
[7]
  Redox potential: 0.516 V

## CN(C)c1ccc(N=C2C=CC(=O)C=C2)cc1
Sarcoma-180 [19]
  T/C: 132%
Sarcoma-180 [20]
  Activity: -0.9%
[15]
  half-life: 29.2 days
[3]
  LD50 at 120 h: 80 mg/kg
Sarcoma-180 [21]
  Activity: Active
Sarcoma-180 [22]
  Activity: inactive
Sarcoma-180 [23]
  Survival: 19.2 days
[7]
  Redox potential: 0.628 V

## O=C1C=C/C(=N/O)C(Br)=C1
Sarcoma-180 [8]
  Survival: 18.2 days
Sarcoma-180 [9]
  T/C: 158%
[3]
  LD50 at 120 h: 1090 mg/kg
Sarcoma-180 [10]
  Activity: Active
Sarcoma-180 [11]
  Activity: 6.4%
Sarcoma-180 [12]
  Activity: inactive
[7]
  Redox potential: 0.532 V

## COC1=C/C(=N\c2ccc(N(C)C)cc2)C=CC1=O
Sarcoma-180 [24]
  Survival: 19.3 days
Sarcoma-180 [25]
  T/C: 181%
Sarcoma-180 [26]
  Activity: 1.9%
[3]
  LD50 at 120 h: 25 mg/kg
Sarcoma-180 [27]
  Activity: Active
Sarcoma-180 [28]
  Activity: inactive
[7]
  Redox potential: 0.561 V
